# Bioassay records from PubChem BioAssay.
# Only some compounds are listed: those with a hit (about 4.2% of all), similar ones and a draw of the others.
# TMEM16A inh: blocks the mouse calcium-activated chloride channel TMEM16A. HEK293 TMEM16A/YFP iodide influx fluorescence, ionomycin. AID 588511. 310,000 compounds, 1.2% hits. normalized B-score (activity score, 25-100; higher = stronger inhibition) at 10 µM;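 active = ratio plate-corrected score three or more library SD toward inhibition, starting fluorescence score within five deviations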;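 note: score derived from kinetic fluorescence span divided by baseline fluorescence per well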
# Target sequence (Q8BHY3 whole entry, looked up): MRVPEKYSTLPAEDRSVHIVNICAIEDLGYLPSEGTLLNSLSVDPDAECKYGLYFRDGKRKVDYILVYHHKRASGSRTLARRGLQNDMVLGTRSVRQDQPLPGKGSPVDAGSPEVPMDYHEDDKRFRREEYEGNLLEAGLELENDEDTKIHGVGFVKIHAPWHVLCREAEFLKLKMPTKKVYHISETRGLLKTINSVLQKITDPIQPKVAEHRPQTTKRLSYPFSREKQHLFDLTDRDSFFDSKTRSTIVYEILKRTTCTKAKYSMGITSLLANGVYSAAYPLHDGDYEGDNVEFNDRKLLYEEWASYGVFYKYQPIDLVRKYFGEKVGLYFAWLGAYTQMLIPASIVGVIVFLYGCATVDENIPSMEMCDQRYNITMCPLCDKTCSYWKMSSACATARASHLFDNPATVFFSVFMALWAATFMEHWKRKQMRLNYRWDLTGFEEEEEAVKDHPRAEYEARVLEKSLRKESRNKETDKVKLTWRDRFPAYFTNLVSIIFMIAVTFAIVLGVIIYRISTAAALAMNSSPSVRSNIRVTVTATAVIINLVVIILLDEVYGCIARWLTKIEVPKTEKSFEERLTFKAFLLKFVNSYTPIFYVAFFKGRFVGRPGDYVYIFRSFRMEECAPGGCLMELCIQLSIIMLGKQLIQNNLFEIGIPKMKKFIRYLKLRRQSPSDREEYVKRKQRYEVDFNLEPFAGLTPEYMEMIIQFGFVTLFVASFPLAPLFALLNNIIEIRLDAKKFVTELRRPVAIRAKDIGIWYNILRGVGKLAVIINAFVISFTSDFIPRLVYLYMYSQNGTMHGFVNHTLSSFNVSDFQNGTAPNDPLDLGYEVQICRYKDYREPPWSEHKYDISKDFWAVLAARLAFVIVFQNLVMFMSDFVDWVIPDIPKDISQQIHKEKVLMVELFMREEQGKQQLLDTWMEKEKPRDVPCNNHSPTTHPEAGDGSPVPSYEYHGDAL
# Hep lipid drop: modulators of hepatic lipid droplet formation; AML12 mouse hepatocytes, oleate lipid droplets, BODIPY imaging; inhibition, % at 6.5 µM; 240,000 compounds, 0.4% hits; AID 1656;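 active = lipid droplet intensity inhibited by at least 50%, with more than 500 cells counted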
#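 Material – AML12 mouse liver cells · Also added – oleate loading, 100 µM · Compound dosing – 6.5 µM single-point dosing · Times – overnight treatment with compound plus oleate · Measured by – fluorescence imaging, 20x objective, two fields per well · Read-out – percent inhibition of filter-corrected integrated lipid droplet intensity per well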
# XBP1 UPR activ: adaptive UPR (XBP1) activation | 330,000 compounds, 0.33% hits | CHO-XBP1 luciferase reporter, IRE1-XBP1 UPR activation, luminescence; percent of tunicamycin response, DMSO as zero | activation, % at 20 µM;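 active = versus positive control, 20 µM dose yields 30% or more activation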;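 note: 100% = tunicamycin at 10 µg/mL and 0% = DMSO only wells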
#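 Material: IRE1-XBP1 luciferase reporter CHO line / Quantity: one thousand reporter cells per well / Buffer or medium: F12 with 10% serum / Compound: 20 µM single concentration, DMSO 1% / Times: 6 h treatment, 37 °C / Detection: Steady-Glo luciferase glow luminescence, 10 min after reagent addition / Benchmarks: tunicamycin high, DMSO low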
# CHOP inh: inhibitors of CHOP induction in ER stress response | CHO-K1 CHOP-promoter luciferase, tunicamycin-induced, 15-18 h | inhibition, % at 10 µM | 220,000 compounds, 3.8% hits | AID 2732;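 active = compounds that reduced the stress-induced luciferase reporter signal by more than about 70% of percent inhibition, limit read from the data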;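 note: 0% = tunicamycin plus vehicle and 100% = wells without tunicamycin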
# UPR CHOP act: apoptotic UPR (CHOP) activation. 330,000 compounds, 0.34% hits. AID 449763. activation, % at 10 µM. CHO-CHOP luciferase reporter, luminescence; percent of tunicamycin response over DMSO baseline;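 active = at 10 µM dose, activation of 40% or more, normalized to positive control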;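 note: 100% = tunicamycin at 10 µg/mL and 0% = DMSO alone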
#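 System: CHO-CHOP luciferase reporter cell line; amount: 500 cells/well; buffer or medium: F12 medium containing 10% fetal bovine serum; incubation: 6 h compound exposure at 37 °C after overnight seeding; measured by: luciferase luminescence after 10 min with Steady-Glo reagent; evaluation: % reporter activation, DMSO baseline versus tunicamycin full activation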
# TMEM16A act: activators or potentiators of mouse TMEM16A chloride channel | Q8BHY3 | HEK293 TMEM16A/YFP-H148Q/I152L, iodide quench fluorescence; hits give low values | B-score at 10 µM | 340,000 compounds, 0.3% hits | AID 623877;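 active = fluorescence-ratio B-score plate-corrected deviation score at least 3 library SD below zero, with starting fluorescence score within 5 deviations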;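 note: channel opened by trigger with iodide after compound preincubation; score built on the fluorescence ratio of max minus min over baseline; more negative score means more quench and so TMEM16A activation or potentiation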
# Lipid drop inh: confirmation of inhibitors of hepatic lipid droplet formation | shares compounds with Hep lipid drop | AML12 mouse hepatocytes, BODIPY lipid droplet imaging; droplets induced with 100 µM oleic acid | inhibition, % at 5.2 µM | 870 compounds, 65% hits | AID 463183;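 active = inhibition of lipid droplet metric at least 50%, with more than 300 cells in each of four replicates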;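 note: plate controls were DMSO with oleic acid for no effect and 5 µM Triacsin-C for full effect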
# AML12 cytotox: toxic to AML12 mouse hepatocytes in counter-screen | shares compounds with Hep lipid drop | DAPI nuclear morphology cytotoxicity imaging; hits give high values; cells fed 100 µM oleate overnight | z-score at 5 µM | 870 compounds, 3% hits; in the data active = z-score above about 6.3;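 note: compound exposure lasted overnight at 37 °C before fixation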
# AML12 tox conf: AML12 hepatocyte cytotoxicity, confirmed | shares compounds with Hep lipid drop | 530 tested, under 10 active | AML12 mouse hepatocyte viability, ATP luminescence; cells loaded with 100 µM oleic acid | cytotoxicity, % at 50 µM;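 active = cytotoxicity above 50% in each of four replicates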;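 note: compound exposure lasted overnight at 37 °C before the ATP read; 0% = DMSO-treated cells and 100% = wells with no cells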
# Active calls of the source: *; i = inactive; / = no result given.
SMILES,TMEM16A inh,Hep lipid drop,XBP1 UPR activ,CHOP inh,UPR CHOP act,TMEM16A act,Lipid drop inh,AML12 cytotox,AML12 tox conf
Cc1cc(NC(=O)c2sccc2C)n(-c2nc3ccccc3[nH]2)n1,i,60*,13,-17,-1,i,83*,0.017,-12
Cc1ccc(NC(=O)CSc2nc3ccccc3nc2N2CCCC2)cc1,i,70*,5,/,8,i,104*,0.86,4
O=c1[nH]c(CN(CCO)CCO)nc2c1C1(CCCCC1)Cc1ccccc1-2,i,/,2,19,0,i,/,/,/
Cc1ccc(Cn2nc(C)c(NC(=O)C3(C)CC3(Br)Br)c2C)cc1 (stereo not given),i,64*,1,13,3,i,68*,0.89,16
Cc1nnc(SCCCN2C(=O)c3ccccc3C2=O)o1,i,10,6,13,-3,i,/,/,/
COc1ccc(CCNC(=O)CCc2cn(C)c3ccccc23)c(OC)c1OC,i,86*,-5,/,2,i,99*,0.84,/
Cc1cccc(Nc2nc(N)c([N+](=O)[O-])c(N3CCCC(C)C3)n2)c1 (stereo not given),i,62*,5,103*,0,i,91*,1.5,74*
COc1ccc(CCNC(=O)c2ccc(CNc3nc(=S)[nH]c4ccccc34)cc2)cc1OC,i,52*,-3,23,-1,i,101*,-0.26,14
Cc1cc(C)c2c(N)c(C(=O)NN3CC(=O)N(c4cccc(Cl)c4)CC3=O)sc2n1,i,-1,-5,1,2,i,/,/,/
CCOc1ccc(NC(=O)c2cc3ccccc3cc2OC)cc1,i,1,1,/,2,i,/,/,/
COc1ccc(S(=O)(=O)N2CCN(Cc3cc(OC)c(OC)c(OC)c3)CC2)cc1,i,6,-4,/,4,i,/,/,/
Cc1ccc(NC(=O)COC(=O)c2ccccc2Cl)cc1S(=O)(=O)N(C)C,i,26,0,-1,-1,i,/,/,/
CCOc1cc(/C=N/NC(=O)COc2ccccc2C)ccc1OC(=O)c1cccs1,i,/,-1,76*,0,i,/,/,/
CN(C)CCNC(=O)c1coc(=O)c(Br)c1,i,/,1,14,1,i,/,/,/
COc1ccc(N=Nc2nc(-c3ccccc3)c(-c3ccccc3)[nH]2)cc1,i,100*,1,-37,3,i,108*,1,-10
COc1ccc(NC(=O)COC(=O)Cn2cnc3ccccc32)cc1,/,/,0,/,0,i,/,/,/
CCOc1ccc(CCNC(=O)COn2nnc3ccc(S(=O)(=O)N4CCOCC4)cc32)cc1OCC,i,/,-6,/,-2,i,/,/,/
Cc1ccc(-c2cc(-c3c(C)nn(C)c(=O)c3N)[nH]n2)cc1,i,56*,1,7,1,i,79*,-0.36,/
O=C(NCCC(=O)N1CCC2(CC1)NCCc1[nH]cnc12)c1ccc(F)c(F)c1,i,-1,-2,/,1,i,/,/,/
CCCC(O)(c1ccccc1)C(CN1CCOCC1)c1ccccc1 (stereo not given),i,/,-6,/,0,i,/,/,/
Fc1ccc(-c2ccnc3nc(N4CCOCC4)nn23)cc1,i,/,-1,30,3,i,/,/,/
S=C(N/N=C/c1ccc(Cl)c(Cl)c1)Nc1ccccc1Cl,i,17,22,55,7,i,/,/,/
Cc1cc(C)c(C(=O)NC2CCCc3c2cnn3-c2cccc(C)c2C)o1 (stereo not given),i,81*,-3,/,-1,i,105*,-0.22,7
COc1ccc(N=C2C(=Nc3ccc(OC)cc3)N(c3ccc(N(C)C)cc3)C(=S)N2c2ccc(OC)cc2)cc1,i,65*,1,45,-1,i,15,1.8,/
C/C(=N\N=C(/N)c1nonc1N)c1ccc2c(c1)OCO2,i,66*,5,-34,4,i,27,0.38,/
SMILES,TMEM16A inh,Hep lipid drop,XBP1 UPR activ,CHOP inh,UPR CHOP act,TMEM16A act,Lipid drop inh,AML12 cytotox,AML12 tox conf
Cc1ccc(C(=O)NCCNC(=O)c2ccc(C)nc2)cc1,i,56*,2,/,2,i,91*,-0.25,7
CCn1cc(C(=O)NCc2ccc(Cl)cc2)c(=O)c2cc(S(=O)(=O)N(C)C)ccc21,i,62*,3,/,3,i,45,-0.85,19
CC(=O)c1c(C)[nH]c(C(=O)Nc2nc(-c3ccc(-c4ccccc4)cc3)cs2)c1C,i,95*,7,34,14,i,-2,-0.39,/
COC(=O)/C(=C/c1ccc2c(c1)c1ccccc1n2C)NC(=O)c1ccccc1,i,83*,0,14,4,i,80*,0.53,-3
Cc1cc(C)c2nc(-c3ccncc3)cc(C(=O)N3CCN(Cc4ccccc4Cl)CC3)c2c1,i,8,-2,/,2,i,/,/,/
CC(C)(C)c1ccc(-c2csc(NNC3=NCCCCC3)n2)cc1,i,60*,0,-12,1,i,100*,-0.65,12
Cc1ccc2nsnc2c1NC(=O)Cc1ccc(Cl)cc1,i,-13,-1,31,3,i,/,/,/
CC(c1ccc(F)cc1)n1cc(C(=O)NCCN(C)C)nn1 (stereo not given),i,2,3,18,0,i,/,/,/
CCOC(=O)C1(Cc2ccccc2C)CCCN(C(=O)c2ccc(OC)o2)C1 (stereo not given),i,-22,-2,/,1,i,/,/,/
CCOc1ccccc1NC(=O)N1CCCC1C(=O)Nc1ccc(-n2cnnn2)c(C)c1 (stereo not given),i,74*,0,16,0,i,97*,0.38,-4
